mABHD4 FP = ABHD4 (mouse) inhibition, primary FP screen. Q8VD66. purified mABHD4, FP-Rh probe fluorescence polarization. inhibition, % at 8.92 µM. 370,000 compounds, 0.54% hits;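 active = inhibition exceeding the mean over every tested compound plus 3 SD, cut at about 30% in these data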
Target sequence (Q8VD66 whole entry, looked up): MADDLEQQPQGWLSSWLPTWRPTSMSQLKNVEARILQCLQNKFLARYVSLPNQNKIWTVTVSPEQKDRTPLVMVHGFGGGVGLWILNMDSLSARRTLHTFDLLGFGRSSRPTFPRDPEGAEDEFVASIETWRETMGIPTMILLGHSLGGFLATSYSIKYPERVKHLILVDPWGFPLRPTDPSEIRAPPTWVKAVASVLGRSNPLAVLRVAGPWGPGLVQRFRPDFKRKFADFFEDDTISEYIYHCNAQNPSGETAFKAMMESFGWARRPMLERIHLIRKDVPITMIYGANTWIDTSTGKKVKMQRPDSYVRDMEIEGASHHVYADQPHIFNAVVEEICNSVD
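Assay system: mouse ABHD4 enzyme, wild type / Also added: fluorescent activity-based probe FP-Rh / Doses: single nominal dose of 8.92 µM, 0.89% DMSO final / Timing: 45 min compound pre-incubation plus 60 min probe step, 25 °C / Signal: FP readout, ex 525 nm / em 598 nm / Control set: S159A mutant/DMSO as 100%, compound-well median as 0%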
PRMT1 FP inh = blocks human protein arginine methyltransferase 1; Q99873; recombinant PRMT1, activity-based probe fluorescence polarization; inhibition, % at 2.79 µM; 370,000 compounds, 1.3% hits; AID 652257;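 active = inhibition above about 21% made by adding two undisclosed values, limit read from the data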
Target sequence (Q99873 whole entry, looked up): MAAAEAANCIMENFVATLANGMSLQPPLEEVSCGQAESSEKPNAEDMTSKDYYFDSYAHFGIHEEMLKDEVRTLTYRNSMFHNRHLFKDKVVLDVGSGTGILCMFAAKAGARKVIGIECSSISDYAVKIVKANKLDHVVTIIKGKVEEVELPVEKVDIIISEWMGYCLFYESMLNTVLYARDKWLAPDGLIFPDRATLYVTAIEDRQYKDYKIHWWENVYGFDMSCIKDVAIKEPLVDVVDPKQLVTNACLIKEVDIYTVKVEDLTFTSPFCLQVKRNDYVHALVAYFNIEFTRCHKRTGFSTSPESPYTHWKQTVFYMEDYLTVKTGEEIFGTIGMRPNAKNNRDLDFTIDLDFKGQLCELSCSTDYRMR
LEDGF integ inh = blocks HIV-1 LEDGF/p75-dependent DNA integration; TR-FRET IN-LEDGF/p75 DNA integration, Eu/Cy5; inhibition, % at 3.7 µM; 370,000 compounds, 0.64% hits; AID 743269;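 active = inhibition above the screen-wide mean plus 3 SD, cut at about 13% in these data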;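 also: signal is the Cy5 over europium emission ratio at 671 and 618 nm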
HTRA1 inh = blocks human HTRA1 serine peptidase; recombinant HTRA1, FP-rhodamine activity-based probe, fluorescence polarization; inhibition, % at 5.96 µM; 340,000 compounds, 0.5% hits; AID 504803; in the data active = inhibition above about 36%
DAGLB inh = diacylglycerol lipase beta (human) inhibition; AID 504411; Q8NCG7; inhibition, % at 5.17 µM; 340,000 compounds, 0.059% hits; HEK293T DAGLB membrane lysate, EnzChek fluorogenic substrate; in the data active = inhibition above about 34%
rCAG RNA binder = r(CAG) repeat RNA binding | TO-PRO-1 dye displacement fluorescence | inhibition, % at 3 µM | 370,000 compounds, 1.3% hits;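 active = inhibition above the plate cutoff, the mean of all test compounds on that plate plus 3 SD, cut at about 35% in these data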;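 also: higher means more dye released from RNA so lower well fluorescence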
rCAG bind conf = r(CAG) RNA repeat binding, confirmation. shares compounds with rCAG RNA binder. TO-PRO-1 dye displacement fluorescence. inhibition, % at 3 µM. 4,300 compounds, 70% hits. AID 652065;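 active = inhibition above a per-plate cutoff, the mean inhibition of sample wells plus 3 SD, cut at about 35% in these data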;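 also: loss of TO-PRO-1 fluorescence as compound displaces dye from 1x1 AA loop RNA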
dCAG dye counter = disrupts DNA CAG TO-PRO-1 complex, flagging rCAG hits; 4,300 compounds, 94% hits; shares compounds with rCAG RNA binder; AID 652068; inhibition, % at 3 µM; d(CAG) DNA oligo TO-PRO-1 dye displacement, fluorescence;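 active = inhibition above its plate's cutoff, the mean test-well inhibition plus 3 SD, cut at about 4.8% in these data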;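 also: hits displace the dye from DNA and so lower well fluorescence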
Of the large screens only hits and unclear results are named; the others gave an inactive call (follow-up assays come after a bar, where shown). An excerpt weighted towards active compounds, which were near 3.2% of everything screened.

Cc1nn(-c2ccccc2)c(Cl)c1/C=N/NS(=O)(=O)c1ccc(Br)cc1	rCAG RNA binder 48 | rCAG bind conf 42 | dCAG dye counter 11
COc1ccc(/C=C2\C(=O)NC(=S)N2C(=O)c2ccc(F)cc2)cc1	rCAG RNA binder 38 | rCAG bind conf 69 | dCAG dye counter 31
Cc1cc(Cl)ccc1Oc1ccc(C(N)=O)cc1[N+](=O)[O-]	none
CCCCC[C@@H]1C=C(C(=O)O)[C@H](c2ccc(C)cc2)N1S(=O)(=O)c1ccc(C)cc1	rCAG RNA binder 73.7 | rCAG bind conf 52.7 | dCAG dye counter 17.7
O=C(CSC1=Nc2ccccc2C2CC=NN12)NCc1ccco1 (stereo unspecified)	none
O=C(CSc1c[nH]c2ccccc12)NCC1CCCO1 (stereo unspecified)	none
COc1ccc(C(=O)NC(=S)Nc2ccc(S(=O)(=O)Nc3cc(C)on3)cc2)cc1OC	rCAG RNA binder 35 | rCAG bind conf 36 | dCAG dye counter 6.5
O=C(/C=C/c1ccc(NC(=O)c2ccccc2-c2ccccc2C(=O)O)cc1)c1ccccc1	rCAG RNA binder 68 | rCAG bind conf 66 | dCAG dye counter 24
Fc1ccccc1/C=N/Nc1nn[nH]n1	none
COc1ccc(C2(O)CCN(C(=O)c3c(F)cccc3F)CC2)cc1	none
CCOc1cc(C(=O)Nc2ccc(S(=O)(=O)Nc3cc(C)on3)cc2)cc(OCC)c1OCC	rCAG RNA binder 41 | rCAG bind conf inactive | dCAG dye counter 8.4
Nc1nonc1N/N=C/c1c(O)ccc2ccccc12	rCAG RNA binder 40 | rCAG bind conf inactive | dCAG dye counter 15
CSc1nc(SCC(=O)O)c2sc3nc(-c4ccccc4)c4c(c3c2n1)CCC4	rCAG RNA binder 39.2 | rCAG bind conf 63.4 | dCAG dye counter 37.6
O=C1C=CC(c2ccccc2)(c2ccccc2)CC1	none
O=C1NC(=S)N(C(=O)c2ccc(F)cc2)/C1=C/c1ccccc1	rCAG RNA binder 36 | rCAG bind conf 65 | dCAG dye counter 24
O=[N+]([O-])c1cccc(-c2cc(-c3cc(Br)ccc3O)[nH]n2)c1	rCAG RNA binder 37 | rCAG bind conf inactive | dCAG dye counter 16
CSc1nnc(N2C(=O)C(O)=C(C(=O)c3ccc(C)o3)C2c2ccc(C)cc2)s1 (stereo unspecified)	rCAG RNA binder 39 | rCAG bind conf inactive | dCAG dye counter 5.6
Cc1ccc(S(=O)(=O)N2[C@@H](c3ccc(F)cc3)C(C(=O)O)=CC[C@H]2c2ccc(Cl)cc2)cc1	rCAG RNA binder 78 | rCAG bind conf 69 | dCAG dye counter 31
Cc1ccc(NC(=O)CNC(=O)c2ccc(C)o2)cc1	none
CCc1nnc(NS(=O)(=O)c2ccc(NC(=S)NC(=O)c3ccc(OC)c(OC)c3)cc2)s1	rCAG RNA binder 68 | rCAG bind conf 68 | dCAG dye counter 32
CCOc1ccc(C(=O)Nc2nnc(NC(=S)Nc3ccccc3)s2)cc1	none
O=C(c1nc2ccccc2[nH]1)c1ccccc1[N+](=O)[O-]	none
COc1cc(/C=C/C(=O)O)ccc1OS(=O)(=O)c1c(C)cc(C)cc1C	rCAG RNA binder 36.5 | rCAG bind conf inactive | dCAG dye counter 9.4
CCOc1ccc([C@@H]2CC=C(C(=O)O)[C@H](c3ccc(Cl)cc3)N2S(=O)(=O)c2ccc(C)cc2)cc1	rCAG RNA binder 59 | rCAG bind conf 74 | dCAG dye counter 37
O=C(COc1c(Br)cc(Br)c2cccnc12)N1CCCCC1	none
CC(C)N(Cc1c(O)ccc2c(=O)c(-c3ccc(Cl)cc3)coc12)C(C)C	rCAG RNA binder 42 | rCAG bind conf inactive | dCAG dye counter 10
CCOC(=O)c1cc(CC)sc1N1C(=O)CC(Sc2ncccc2C(=O)O)C1=O (stereo unspecified)	none
CCOc1cc(C(=O)Nc2ccc(S(=O)(=O)Nc3nnc(CC)s3)cc2)cc(OCC)c1OCC	rCAG RNA binder 63 | rCAG bind conf 67 | dCAG dye counter 28
Cc1ccc(S(=O)(=O)N2[C@@H](c3ccc(Cl)cc3)C(C(=O)O)=CC[C@H]2c2ccc(Cl)cc2)cc1	rCAG RNA binder 82 | rCAG bind conf 84 | dCAG dye counter 53
NC(=O)c1ccsc1NC(=O)c1ccc(S(=O)(=O)N2CCCC2)cc1	none
Cc1ccc(S(=O)(=O)N2[C@@H](c3cccc(Cl)c3)C(C(=O)O)=CC[C@H]2c2ccc(C(C)C)cc2)cc1	rCAG RNA binder 85 | rCAG bind conf 80 | dCAG dye counter 45
COC(=O)c1ccc(CSc2nc3scc(-c4cccs4)c3c(=O)[nH]2)o1	rCAG RNA binder 35 | rCAG bind conf inactive | dCAG dye counter 14
Cc1ccc(S(=O)(=O)N(CC(=O)Nc2ccccc2C(=O)O)c2cccc(Cl)c2C)cc1	rCAG RNA binder 78.3 | rCAG bind conf 82.5 | dCAG dye counter 51.8
CC(C)(C)N/N=C1\CC(c2ccccc2)Oc2ccccc21 (stereo unspecified)	none
CCOc1ccc(S(=O)(=O)NCc2cccnc2)cc1C	none
Cc1ccc(NC(=O)c2sc3nc4c(c(-c5ccco5)c3c2N)CCC4)cc1	none
Oc1c(Cl)cc(Cl)c(Cl)c1CN1CCOCC1	none
CCOC(=O)c1ccc(NC(=O)CC2S/C(=N/N=C/c3c[nH]c4ccccc34)NC2=O)cc1 (stereo unspecified)	rCAG RNA binder 78 | rCAG bind conf 85 | dCAG dye counter 47
C/C=C\C=C/C(=O)Nc1cccc(C2=NOC3(C2)C[C@@H](C(N)=O)N(C(=O)COc2ccc(Cl)cc2)C3)c1 (stereo partly specified)	none
COCCNC(=O)CN(Cc1ccccc1)C(=O)CCC(=O)Nc1nccs1	none
O=C(O)c1ccc(CSc2nc(-c3ccccc3)cc(C(F)(F)F)n2)cc1	rCAG RNA binder 55 | rCAG bind conf 56 | dCAG dye counter 13
CC1CN(C)C(C)C/C1=N\Oc1ccc([N+](=O)[O-])cc1 (stereo unspecified)	none
CCOc1ccc(C(=O)Nc2nnc(S(=O)(=O)N(C)Cc3ccco3)s2)cc1	rCAG RNA binder 36 | rCAG bind conf 37 | dCAG dye counter 11
CCC(=O)Nc1ccc(S(=O)(=O)Nc2nccs2)cc1	none
Cc1nn(-c2cccc(Cl)c2)c2nc(C(F)(F)F)[nH]c(=O)c12	none
O=c1c2cc(N3CCOCC3)ccc2[nH]c(=S)n1Cc1ccc(Cl)cc1	none
COc1ccc(C=C2SC(=S)N(CCCC(=O)Nc3ccc(C(=O)O)c(O)c3)C2=O)cc1OC	rCAG RNA binder 80.5 (no result: HTRA1 inh, DAGLB inh) | rCAG bind conf 75.2 | dCAG dye counter 40.6
